From ChEMBL document CHEMBL1154150, “Synthesis and anticonvulsant activity of some new bishydrazones derived from 3,4-dipropyloxythiophene” (Eur J Med Chem, 2009)
Calls of active or inactive are those of the source. The calls are words filed in the database; no cut-off is given here.

Assays:
[1] = test system: Mus musculus; assay: Neurotoxicity in CF1 mouse at 100 mg/kg, ip after 0.5 hrs by rotarod test; type: toxicity, organism-based; set-up: dose 100 mg/kg, route intraperitoneal; details: in vivo
Summary of the method: (§1)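 Rotorod neurotoxicity in male CF-1 mice (18–25 g) after i.p. compound in 0.5% methyl cellulose/water or PEG 200 at 30, 100 or 300 mg/kg; reported as number showing toxicity/number tested.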

[2] = test system: Mus musculus; assay: Anticonvulsant activity in CF1 mouse assessed as protection against maximal electroshock-induced seizures at 100 mg/kg, ip after 4 hrs; type: functional, organism-based; set-up: dose 100 mg/kg
Summary of the method: (§2)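 Male CF-1 albino mice (18–25 g), dosed i.p. at 30, 100 or 300 mg/kg in 0.5% methyl cellulose/water or PEG 200 (0.01 ml/g); tested at intervals after dosing; protection = abolition of hind limb tonic extensor component of MES seizure; scored as protected/tested.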

[3] = test system: Mus musculus; assay: Neurotoxicity in CF1 mouse at 30 mg/kg, ip after 0.5 hrs by rotarod test; type: toxicity, organism-based; set-up: dose 30 mg/kg, route intraperitoneal; details: in vivo; summary of the method: as §1
[4] = test system: Mus musculus; assay: Neurotoxicity in CF1 mouse at 30 mg/kg, ip after 4 hrs by rotarod test; type: toxicity, organism-based; set-up: dose 30 mg/kg, route intraperitoneal; details: in vivo; summary of the method: as §1
[5] = test system: Mus musculus; assay: Anticonvulsant activity in CF1 mouse assessed as protection against maximal electroshock-induced seizures at 300 mg/kg, ip after 0.5 hrs; type: functional, organism-based; set-up: dose 300 mg/kg; summary of the method: as §2
[6] = test system: Mus musculus; assay: Neurotoxicity in CF1 mouse at 300 mg/kg, ip after 4 hrs by rotarod test; type: toxicity, organism-based; set-up: dose 300 mg/kg, route intraperitoneal; details: in vivo; summary of the method: as §1
[7] = test system: Mus musculus; assay: Neurotoxicity in CF1 mouse at 300 mg/kg, ip after 0.5 hrs by rotarod test; type: toxicity, organism-based; set-up: dose 300 mg/kg, route intraperitoneal; details: in vivo; summary of the method: as §1
[8] = test system: Mus musculus; assay: Anticonvulsant activity in CF1 mouse assessed as protection against subcutaneous metrazole-induced seizures at 100 mg/kg, ip after 4 hrs; type: functional, organism-based; set-up: dose 100 mg/kg
[9] = test system: Mus musculus; assay: Anticonvulsant activity in CF1 mouse assessed as protection against subcutaneous metrazole-induced seizures at 30 mg/kg, ip after 4 hrs; type: functional, organism-based; set-up: dose 30 mg/kg
[10] = test system: Mus musculus; assay: Anticonvulsant activity in CF1 mouse assessed as protection against maximal electroshock-induced seizures at 30 mg/kg, ip after 4 hrs; type: functional, organism-based; set-up: dose 30 mg/kg; summary of the method: as §2
[11] = test system: Mus musculus; assay: Anticonvulsant activity in CF1 mouse assessed as protection against maximal electroshock-induced seizures at 300 mg/kg, ip after 4 hrs; type: functional, organism-based; set-up: dose 300 mg/kg; summary of the method: as §2
[12] = test system: Mus musculus; assay: Anticonvulsant activity in CF1 mouse assessed as protection against subcutaneous metrazole-induced seizures at 300 mg/kg, ip after 4 hrs; type: functional, organism-based; set-up: dose 300 mg/kg
[13] = test system: Mus musculus; assay: Anticonvulsant activity in CF1 mouse assessed as protection against subcutaneous metrazole-induced seizures at 100 mg/kg, ip after 0.5 hrs; type: functional, organism-based; set-up: dose 100 mg/kg
[14] = test system: Mus musculus; assay: Anticonvulsant activity in CF1 mouse assessed as protection against subcutaneous metrazole-induced seizures at 30 mg/kg, ip after 0.5 hrs; type: functional, organism-based; set-up: dose 30 mg/kg
[15] = test system: Mus musculus; assay: Neurotoxicity in CF1 mouse at 100 mg/kg, ip after 4 hrs by rotarod test; type: toxicity, organism-based; set-up: dose 100 mg/kg, route intraperitoneal; details: in vivo; summary of the method: as §1
[16] = test system: Mus musculus; assay: Anticonvulsant activity in CF1 mouse assessed as protection against maximal electroshock-induced seizures at 100 mg/kg, ip after 0.5 hrs; type: functional, organism-based; set-up: dose 100 mg/kg; summary of the method: as §2
[17] = test system: Mus musculus; assay: Anticonvulsant activity in CF1 mouse assessed as protection against maximal electroshock-induced seizures at 30 mg/kg, ip after 0.5 hrs; type: functional, organism-based; set-up: dose 30 mg/kg; summary of the method: as §2
[18] = test system: Mus musculus; assay: Anticonvulsant activity in CF1 mouse assessed as protection against subcutaneous metrazole-induced seizures at 300 mg/kg, ip after 0.5 hrs; type: functional, organism-based; set-up: dose 300 mg/kg

SMILES | Activity [1] | Activity [2] | Activity [3] | Activity [4] | Activity [5] | Activity [6] | Activity [7] | Activity [8] | Activity [9] | Activity [10] | Activity [11] | Activity [12] | Activity [13] | Activity [14] | Activity [15] | Activity [16] | Activity [17] | Activity [18]
CCCOc1c(C(=O)N/N=C/c2ccc3c(c2)c2ccccc2n3CC)sc(C(=O)N/N=C/c2ccc3c(c2)c2ccccc2n3CC)c1OCCC | Toxic | inactive | Non-toxic | Non-toxic | inactive | Non-toxic | Toxic | inactive | inactive | inactive | inactive | inactive | inactive | inactive | Non-toxic | inactive | inactive | inactive
CCCOc1c(C(=O)NN=C2CC(C)Sc3sc(S(N)(=O)=O)cc32)sc(C(=O)NN=C2CC(C)Sc3sc(S(N)(=O)=O)cc32)c1OCCC (stereo unspecified) | Toxic | inactive | Non-toxic | Non-toxic | inactive | Toxic | Toxic | inactive | inactive | inactive | inactive | inactive | inactive | inactive | Non-toxic | inactive | inactive | inactive
CCCOc1c(C(=O)N/N=C/c2ccc(-c3ccccc3)cc2)sc(C(=O)N/N=C/c2ccc(-c3ccccc3)cc2)c1OCCC | Toxic | inactive | Non-toxic | Non-toxic | inactive | Non-toxic | Toxic | inactive | inactive | inactive | inactive | inactive | inactive | inactive | Non-toxic | inactive | inactive | inactive
CCCOc1c(C(=O)N/N=C(\C)c2ccc[nH]2)sc(C(=O)N/N=C(\C)c2ccc[nH]2)c1OCCC | Non-toxic | inactive | Non-toxic | Non-toxic | inactive | Non-toxic | Non-toxic | inactive | inactive | inactive | inactive | inactive | inactive | inactive | Non-toxic | inactive | inactive | inactive
CCCOc1c(C(=O)N/N=C\c2ccc([N+](=O)[O-])o2)sc(C(=O)N/N=C/c2ccc([N+](=O)[O-])o2)c1OCCC | Toxic | inactive | – | Non-toxic | inactive | Toxic | Toxic | inactive | inactive | inactive | inactive | inactive | – | inactive | Toxic | inactive | inactive | inactive
CCCOc1c(C(=O)N/N=C(\C)c2ccccc2)sc(C(=O)N/N=C(\C)c2ccccc2)c1OCCC | Non-toxic | inactive | Non-toxic | Non-toxic | inactive | Non-toxic | Non-toxic | inactive | inactive | inactive | – | inactive | inactive | inactive | Non-toxic | inactive | inactive | inactive
CCCOc1c(C(=O)N/N=C(/c2ccccc2)c2ccncc2)sc(C(=O)N/N=C(\c2ccccc2)c2ccncc2)c1OCCC | Non-toxic | inactive | Non-toxic | Non-toxic | inactive | Non-toxic | Non-toxic | inactive | – | inactive | inactive | inactive | inactive | inactive | Non-toxic | – | inactive | inactive
CCCOc1c(C(=O)N/N=C(\C)c2cc3ccccc3oc2=O)sc(C(=O)N/N=C(\C)c2cc3ccccc3oc2=O)c1OCCC | Toxic | inactive | Non-toxic | Non-toxic | inactive | Toxic | Toxic | inactive | inactive | inactive | – | inactive | inactive | inactive | Non-toxic | inactive | inactive | inactive
CCCOc1c(C(=O)N/N=C\c2cccs2)sc(C(=O)N/N=C/c2cccs2)c1OCCC | Toxic | inactive | Non-toxic | Non-toxic | inactive | Toxic | Toxic | inactive | inactive | inactive | inactive | inactive | – | inactive | Non-toxic | inactive | inactive | inactive
CCCC/C=N/NC(=O)c1sc(C(=O)N/N=C/CCCC)c(OCCC)c1OCCC | Toxic | inactive | Non-toxic | Non-toxic | inactive | Non-toxic | Toxic | inactive | inactive | inactive | inactive | inactive | – | inactive | Non-toxic | inactive | inactive | inactive
CCCOc1c(C(=O)N/N=C(\C)c2nccs2)sc(C(=O)N/N=C(\C)c2nccs2)c1OCCC | Non-toxic | inactive | Non-toxic | Non-toxic | inactive | Non-toxic | Non-toxic | inactive | inactive | inactive | inactive | inactive | inactive | inactive | Non-toxic | – | inactive | inactive
CCCOc1c(C(=O)NN=C2CCCC2)sc(C(=O)NN=C2CCCC2)c1OCCC | Non-toxic | inactive | Non-toxic | Non-toxic | inactive | Non-toxic | Non-toxic | inactive | inactive | inactive | – | inactive | inactive | inactive | Non-toxic | inactive | inactive | inactive
